ChEMBL document CHEMBL3797186, “Single Residue Substitutions That Confer Voltage-Gated Sodium Ion Channel Subtype Selectivity in the NaV1.7 Inhibitory Peptide GpTx-1” (J Med Chem, 2016)
Positions of bridges follow the written chain, without caps; N, C: chain ends. Non-standard residues stand in square brackets, D forms with d. Residues, ends and D or L forms follow the SMILES beside them. 1Nal = N[C@@H](Cc1cccc2ccccc12)C(=O)O

Legend:
Type in all cases: cell-based
[1] = target: T1, Sodium channel protein type 5 subunit alpha (Homo sapiens, UniProt Q14524); assay: Inhibition of human Nav1.5 expressed in HEK293 cells assessed as inward peak current by ion-works quattro patch clamp electrophysiology method
Method in brief: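 Stable HEK293 line expressing human NaV1.5, recorded by population patch clamp on the IonWorks Quattro.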

[2] = target: T1, Sodium channel protein type 5 subunit alpha; assay: Inhibition of human Nav1.5 expressed in HEK293 cells by whole cell patch clamp electrophysiology method
Method in brief: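 Stable HEK293 line expressing human NaV1.5, recorded on the PatchXpress 7000A. Percent inhibition versus concentration was pooled from at least 10 cells, with two to three points per concentration. The pooled set was fitted with a four-parameter Hill equation to give a single IC50 curve.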

[3] = target: Sodium channel protein type 9 subunit alpha (Homo sapiens, UniProt Q15858); assay: Inhibition of human Nav1.7 expressed in HEK293 cells assessed as inward peak current by ion-works quattro patch clamp electrophysiology method
Sequence of Sodium channel protein type 9 subunit alpha (Q15858 whole entry): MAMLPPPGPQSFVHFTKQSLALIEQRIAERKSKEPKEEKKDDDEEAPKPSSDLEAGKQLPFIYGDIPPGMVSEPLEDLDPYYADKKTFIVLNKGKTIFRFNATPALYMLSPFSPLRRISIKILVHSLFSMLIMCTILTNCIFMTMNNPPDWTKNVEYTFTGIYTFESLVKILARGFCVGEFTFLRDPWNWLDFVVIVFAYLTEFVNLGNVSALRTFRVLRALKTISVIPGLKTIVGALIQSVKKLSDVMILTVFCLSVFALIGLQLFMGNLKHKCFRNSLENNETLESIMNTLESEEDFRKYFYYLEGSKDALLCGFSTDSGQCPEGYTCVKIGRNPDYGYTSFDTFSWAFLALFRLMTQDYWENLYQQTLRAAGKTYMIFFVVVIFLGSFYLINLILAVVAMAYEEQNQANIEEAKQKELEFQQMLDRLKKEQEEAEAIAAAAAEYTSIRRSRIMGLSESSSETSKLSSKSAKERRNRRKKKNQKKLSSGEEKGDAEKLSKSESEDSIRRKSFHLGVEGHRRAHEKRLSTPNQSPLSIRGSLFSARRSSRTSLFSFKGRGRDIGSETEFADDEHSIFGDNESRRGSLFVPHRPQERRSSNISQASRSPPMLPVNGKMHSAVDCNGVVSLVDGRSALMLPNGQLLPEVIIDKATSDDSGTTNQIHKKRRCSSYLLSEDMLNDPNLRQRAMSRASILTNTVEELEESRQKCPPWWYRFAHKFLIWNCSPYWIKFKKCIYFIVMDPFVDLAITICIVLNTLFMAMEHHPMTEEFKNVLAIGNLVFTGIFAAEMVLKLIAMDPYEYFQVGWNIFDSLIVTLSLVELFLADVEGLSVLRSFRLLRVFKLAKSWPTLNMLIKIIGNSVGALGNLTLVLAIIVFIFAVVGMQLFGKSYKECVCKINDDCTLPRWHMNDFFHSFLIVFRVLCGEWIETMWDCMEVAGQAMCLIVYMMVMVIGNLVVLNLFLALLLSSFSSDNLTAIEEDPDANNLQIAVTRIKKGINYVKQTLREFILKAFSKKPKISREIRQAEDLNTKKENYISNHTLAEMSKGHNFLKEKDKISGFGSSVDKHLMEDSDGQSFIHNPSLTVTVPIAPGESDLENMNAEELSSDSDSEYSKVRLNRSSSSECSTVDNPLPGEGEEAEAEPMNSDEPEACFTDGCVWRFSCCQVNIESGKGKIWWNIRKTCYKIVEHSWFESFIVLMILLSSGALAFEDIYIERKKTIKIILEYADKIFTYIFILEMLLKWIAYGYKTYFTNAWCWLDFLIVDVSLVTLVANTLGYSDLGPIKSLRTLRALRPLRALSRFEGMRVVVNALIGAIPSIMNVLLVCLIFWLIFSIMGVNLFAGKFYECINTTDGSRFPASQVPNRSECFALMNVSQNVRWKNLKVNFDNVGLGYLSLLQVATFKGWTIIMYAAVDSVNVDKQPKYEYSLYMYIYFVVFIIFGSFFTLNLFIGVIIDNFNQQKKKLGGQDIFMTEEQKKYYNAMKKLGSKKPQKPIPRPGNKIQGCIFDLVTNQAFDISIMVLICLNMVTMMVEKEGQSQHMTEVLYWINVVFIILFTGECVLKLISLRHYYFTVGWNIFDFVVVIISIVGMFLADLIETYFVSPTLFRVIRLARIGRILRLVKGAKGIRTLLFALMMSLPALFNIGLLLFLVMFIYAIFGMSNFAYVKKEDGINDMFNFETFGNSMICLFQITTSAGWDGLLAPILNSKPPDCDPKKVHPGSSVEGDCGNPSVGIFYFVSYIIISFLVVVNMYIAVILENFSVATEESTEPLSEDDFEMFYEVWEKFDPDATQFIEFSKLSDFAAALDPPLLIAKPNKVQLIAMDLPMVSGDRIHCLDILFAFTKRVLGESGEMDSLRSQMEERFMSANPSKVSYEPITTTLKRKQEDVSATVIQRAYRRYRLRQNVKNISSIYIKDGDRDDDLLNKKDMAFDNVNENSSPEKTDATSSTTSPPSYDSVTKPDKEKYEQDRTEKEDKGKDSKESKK

T1 sequence (Q14524 whole entry): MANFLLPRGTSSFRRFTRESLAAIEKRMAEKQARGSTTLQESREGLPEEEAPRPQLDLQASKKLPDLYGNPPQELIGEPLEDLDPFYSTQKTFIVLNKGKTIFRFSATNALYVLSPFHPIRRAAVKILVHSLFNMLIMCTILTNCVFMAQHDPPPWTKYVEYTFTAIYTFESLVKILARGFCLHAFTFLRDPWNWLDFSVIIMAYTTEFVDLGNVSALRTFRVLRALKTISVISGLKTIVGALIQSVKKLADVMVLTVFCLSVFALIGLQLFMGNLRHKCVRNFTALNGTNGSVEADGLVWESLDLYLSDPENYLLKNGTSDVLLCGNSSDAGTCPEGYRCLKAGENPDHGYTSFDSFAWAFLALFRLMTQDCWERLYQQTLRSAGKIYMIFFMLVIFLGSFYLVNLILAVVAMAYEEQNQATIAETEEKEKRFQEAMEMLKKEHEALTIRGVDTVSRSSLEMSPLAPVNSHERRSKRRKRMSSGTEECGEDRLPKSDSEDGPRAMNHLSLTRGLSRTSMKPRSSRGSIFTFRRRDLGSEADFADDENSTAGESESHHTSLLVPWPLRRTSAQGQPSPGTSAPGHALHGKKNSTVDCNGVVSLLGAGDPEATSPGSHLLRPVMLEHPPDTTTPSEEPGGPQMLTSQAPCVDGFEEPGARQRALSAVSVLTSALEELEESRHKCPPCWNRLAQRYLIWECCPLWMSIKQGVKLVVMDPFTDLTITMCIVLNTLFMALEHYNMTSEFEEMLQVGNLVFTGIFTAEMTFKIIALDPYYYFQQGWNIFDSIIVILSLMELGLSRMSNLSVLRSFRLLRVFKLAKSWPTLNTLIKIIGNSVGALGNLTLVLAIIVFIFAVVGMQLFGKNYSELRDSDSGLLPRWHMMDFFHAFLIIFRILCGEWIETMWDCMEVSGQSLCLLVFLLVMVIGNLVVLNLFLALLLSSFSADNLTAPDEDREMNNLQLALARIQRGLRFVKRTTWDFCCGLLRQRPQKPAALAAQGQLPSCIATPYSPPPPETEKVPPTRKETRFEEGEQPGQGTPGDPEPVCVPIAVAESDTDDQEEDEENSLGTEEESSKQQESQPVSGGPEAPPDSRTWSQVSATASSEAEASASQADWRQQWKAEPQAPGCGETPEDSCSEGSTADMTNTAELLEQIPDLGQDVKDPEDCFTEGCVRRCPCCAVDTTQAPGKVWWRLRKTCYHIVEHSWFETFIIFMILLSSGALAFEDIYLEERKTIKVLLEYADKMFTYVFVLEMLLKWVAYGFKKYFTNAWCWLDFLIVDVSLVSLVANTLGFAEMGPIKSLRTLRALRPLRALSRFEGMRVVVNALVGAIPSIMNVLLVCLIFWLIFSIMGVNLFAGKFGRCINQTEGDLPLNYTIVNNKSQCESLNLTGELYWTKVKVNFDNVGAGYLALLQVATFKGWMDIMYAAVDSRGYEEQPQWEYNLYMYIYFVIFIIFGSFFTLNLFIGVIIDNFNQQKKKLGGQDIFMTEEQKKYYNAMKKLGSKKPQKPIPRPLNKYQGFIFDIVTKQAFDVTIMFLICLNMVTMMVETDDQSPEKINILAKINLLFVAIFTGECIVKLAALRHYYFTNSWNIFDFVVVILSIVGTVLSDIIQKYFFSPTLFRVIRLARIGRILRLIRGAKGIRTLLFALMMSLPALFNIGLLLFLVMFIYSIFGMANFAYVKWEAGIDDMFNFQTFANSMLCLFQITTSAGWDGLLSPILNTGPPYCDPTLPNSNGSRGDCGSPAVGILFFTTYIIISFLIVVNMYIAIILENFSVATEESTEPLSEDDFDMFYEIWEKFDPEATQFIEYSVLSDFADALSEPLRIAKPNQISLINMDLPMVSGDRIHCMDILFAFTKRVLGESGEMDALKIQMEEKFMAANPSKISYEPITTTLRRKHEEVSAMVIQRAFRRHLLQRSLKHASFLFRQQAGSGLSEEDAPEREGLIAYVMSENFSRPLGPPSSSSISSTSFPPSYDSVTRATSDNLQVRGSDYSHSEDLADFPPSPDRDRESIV

Structure (SMILES)	IC50 [1] [µM]	IC50 [2] [µM]	IC50 [3] [µM]
CC[C@H](C)[C@@H]1NC(=O)[C@@H]2CSSC[C@@H]3NC(=O)[C@H](C(C)C)NC(=O)[C@H](CC(C)C)NC(=O)[C@H](CC(N)=O)NC(=O)[C@@H]4CCCN4C(=O)[C@H](CCCNC(=N)N)NC(=O)[C@H](CSSC[C@H](NC(=O)[C@@H](N)CC(=O)O)C(=O)N[C@@H](CC(C)C)C(=O)NCC(=O)N[C@@H](Cc4ccccc4)C(=O)N[C@@H](CCSC)C(=O)N[C@@H](CCCNC(=N)N)C(=O)N[C@@H](CCCCN)C(=O)N2)NC(=O)[C@H](CSSC[C@@H](C(=O)N[C@@H](CCCCN)C(=O)N[C@@H](Cc2ccc(O)cc2)C(=O)N[C@H](C(=O)N[C@@H](Cc2ccccc2)C(=O)O)C(C)C)NC(=O)[C@H](Cc2c[nH]c4ccccc24)NC(=O)[C@H](CCCCN)NC(=O)[C@H](Cc2cnc[nH]2)NC(=O)[C@H]([C@@H](C)O)NC(=O)[C@H](CCCNC(=N)N)NC(=O)[C@H](CO)NC3=O)NC(=O)[C@H](CCCCN)NC(=O)[C@H](CC(=O)O)NC(=O)[C@H](CC(N)=O)NC(=O)[C@H](CC(=O)O)NC(=O)[C@@H]2CCCN2C1=O (stereo in doubt)	> 5	> 10	
CC[C@H](C)[C@@H]1NC(=O)[C@@H]2CSSC[C@@H]3NC(=O)[C@H](C(C)C)NC(=O)[C@H](CC(C)C)NC(=O)[C@H](CC(N)=O)NC(=O)[C@@H]4CCCN4C(=O)[C@H](CCCNC(=N)N)NC(=O)[C@H](CSSC[C@H](NC(=O)[C@H](CC(=O)O)NC(C)=O)C(=O)N[C@@H](CC(C)C)C(=O)NCC(=O)N[C@@H](Cc4ccccc4)C(=O)N[C@@H](CCSC)C(=O)N[C@@H](CCCNC(=N)N)C(=O)N[C@@H](CCCCN)C(=O)N2)NC(=O)[C@H](CSSC[C@@H](C(=O)N[C@@H](CCCCN)C(=O)N[C@@H](Cc2ccc(O)cc2)C(=O)N[C@H](C(=O)N[C@@H](Cc2ccccc2)C(N)=O)C(C)C)NC(=O)[C@H](Cc2c[nH]c4ccccc24)NC(=O)[C@H](CCCCN)NC(=O)[C@H](Cc2cnc[nH]2)NC(=O)[C@H]([C@@H](C)O)NC(=O)[C@H](CCCNC(=N)N)NC(=O)[C@H](CO)NC3=O)NC(=O)[C@H](CCCCN)NC(=O)[C@H](CC(=O)O)NC(=O)[C@H](CC(N)=O)NC(=O)[C@H](CC(=O)O)NC(=O)[C@@H]2CCCN2C1=O	> 5	> 10	
CC[C@H](C)[C@@H]1NC(=O)[C@@H]2CSSC[C@@H]3NC(=O)[C@H](C(C)C)NC(=O)[C@H](CC(C)C)NC(=O)[C@H](CC(N)=O)NC(=O)[C@@H]4CCCN4C(=O)[C@H](CCCNC(=N)N)NC(=O)[C@H](CSSC[C@H](NC(=O)[C@@H](N)CC(=O)O)C(=O)N[C@@H](CC(C)C)C(=O)NCC(=O)N[C@@H](Cc4ccccc4)C(=O)N[C@@H](CCSC)C(=O)N[C@@H](CCCNC(=N)N)C(=O)N[C@@H](CCCCN)C(=O)N2)NC(=O)[C@H](CSSC[C@@H](C(=O)N[C@@H](CCCCN)C(=O)N[C@@H](Cc2ccc(O)cc2)C(=O)N[C@H](C(=O)N[C@@H](Cc2ccccc2)C(N)=O)C(C)C)NC(=O)[C@H](Cc2cccc4ccccc24)NC(=O)[C@H](CCCCN)NC(=O)[C@H](Cc2cnc[nH]2)NC(=O)[C@H]([C@@H](C)O)NC(=O)[C@H](CCCNC(=N)N)NC(=O)[C@H](CO)NC3=O)NC(=O)[C@H](CCCCN)NC(=O)[C@H](CC(=O)O)NC(=O)[C@H](CC(N)=O)NC(=O)[C@H](CC(=O)O)NC(=O)[C@@H]2CCCN2C1=O (H-DCLGFMRKCIPDNDKCCRPNLVCSRTHK[1Nal]CKYVF-NH2; disulfide 2-17, 9-23, 16-30)	> 5	> 10	
CC[C@H](C)[C@@H]1NC(=O)[C@@H]2CSSC[C@@H]3NC(=O)[C@H](C(C)C)NC(=O)[C@H](CC(C)C)NC(=O)[C@H](CC(N)=O)NC(=O)[C@@H]4CCCN4C(=O)[C@H](CCCN/C(=N/C)NC)NC(=O)[C@H](CSSC[C@H](NC(=O)[C@@H](N)CC(=O)O)C(=O)N[C@@H](CC(C)C)C(=O)NCC(=O)N[C@@H](Cc4ccccc4)C(=O)N[C@@H](CCSC)C(=O)N[C@@H](CCCNC(=N)N)C(=O)N[C@@H](CCCCN)C(=O)N2)NC(=O)[C@H](CSSC[C@@H](C(=O)N[C@@H](CCCCN)C(=O)N[C@@H](Cc2ccc(O)cc2)C(=O)N[C@H](C(=O)N[C@@H](Cc2ccccc2)C(N)=O)C(C)C)NC(=O)[C@H](Cc2c[nH]c4ccccc24)NC(=O)[C@H](CCCCN)NC(=O)[C@H](Cc2cnc[nH]2)NC(=O)[C@H]([C@@H](C)O)NC(=O)[C@H](CCCNC(=N)N)NC(=O)[C@H](CO)NC3=O)NC(=O)[C@H](CCCCN)NC(=O)[C@H](CC(=O)O)NC(=O)[C@H](CC(N)=O)NC(=O)[C@H](CC(=O)O)NC(=O)[C@@H]2CCCN2C1=O	> 5	> 10	
CC[C@H](C)[C@@H]1NC(=O)[C@@H]2CSSC[C@@H]3NC(=O)[C@H](C(C)C)NC(=O)[C@H](CC(C)C)NC(=O)[C@H](CC(N)=O)NC(=O)[C@@H]4CCCN4C(=O)[C@H](CCCNC(=N)N)NC(=O)[C@H](CSSC[C@H](NC(=O)[C@@H](N)CC(=O)O)C(=O)N[C@@H](CC(C)C)C(=O)NCC(=O)N[C@@H](CCC(=O)O)C(=O)N[C@@H](CCSC)C(=O)N[C@@H](CCCNC(=N)N)C(=O)N[C@@H](CCCCN)C(=O)N2)NC(=O)[C@H](CSSC[C@@H](C(=O)N[C@@H](CCCCN)C(=O)N[C@@H](Cc2ccc(O)cc2)C(=O)N[C@H](C(=O)N[C@@H](Cc2ccccc2)C(N)=O)C(C)C)NC(=O)[C@H](Cc2c[nH]c4ccccc24)NC(=O)[C@H](CCCCN)NC(=O)[C@H](Cc2cnc[nH]2)NC(=O)[C@H]([C@@H](C)O)NC(=O)[C@H](CCCNC(=N)N)NC(=O)[C@H](CO)NC3=O)NC(=O)[C@H](CCCCN)NC(=O)[C@H](CC(=O)O)NC(=O)[C@H](CC(N)=O)NC(=O)[C@H](CC(=O)O)NC(=O)[C@@H]2CCCN2C1=O (H-DCLGEMRKCIPDNDKCCRPNLVCSRTHKWCKYVF-NH2; disulfide 2-17, 9-23, 16-30)	> 5		> 5
CC[C@H](C)[C@@H]1NC(=O)[C@@H]2CSSC[C@@H]3NC(=O)[C@H](CCCCN)NC(=O)[C@H](CC(C)C)NC(=O)[C@H](CC(N)=O)NC(=O)[C@@H]4CCCN4C(=O)[C@H](CCCNC(=N)N)NC(=O)[C@H](CSSC[C@H](NC(=O)[C@@H](N)CC(=O)O)C(=O)N[C@@H](CC(C)C)C(=O)NCC(=O)N[C@@H](Cc4ccccc4)C(=O)N[C@@H](CCSC)C(=O)N[C@@H](CCCNC(=N)N)C(=O)N[C@@H](CCCCN)C(=O)N2)NC(=O)[C@H](CSSC[C@@H](C(=O)N[C@@H](CCCCN)C(=O)N[C@@H](Cc2ccc(O)cc2)C(=O)N[C@H](C(=O)N[C@@H](Cc2ccccc2)C(N)=O)C(C)C)NC(=O)[C@H](Cc2c[nH]c4ccccc24)NC(=O)[C@H](CCCCN)NC(=O)[C@H](Cc2cnc[nH]2)NC(=O)[C@H]([C@@H](C)O)NC(=O)[C@H](CCCNC(=N)N)NC(=O)[C@H](CO)NC3=O)NC(=O)[C@H](CCCCN)NC(=O)[C@H](CC(=O)O)NC(=O)[C@H](CC(N)=O)NC(=O)[C@H](CC(=O)O)NC(=O)[C@@H]2CCCN2C1=O (H-DCLGFMRKCIPDNDKCCRPNLKCSRTHKWCKYVF-NH2; disulfide 2-17, 9-23, 16-30)	> 5		0.2
